Measurements reported in ChEMBL document CHEMBL4665839, “Pyrrolo[2',3':3,4]cyclohepta[1,2-d][1,2]oxazoles, a New Class of Antimitotic Agents Active against Multiple Malignant Cell Types” (J Med Chem, 2020).
Activity calls are given as the source filed them. The calls are words filed in the database; no cut-off is given here.

Tests used:
HeLa [1] = assay: Induction of cell cycle arrest in human Hela cells assessed as accumulation at M phase at 1 uM incubated for 24 hrs by PI staining based flow cytometric analysis; assay type: functional
HeLa [2] = assay: Induction of cell cycle arrest in human Hela cells assessed as reduction of cells at S phase 1 uM incubated for 24 hrs by PI staining based flow cytometric analysis; assay type: functional
[3] = Cytotoxicity against human PBL assessed as reduction in cell viability incubated for 72 hrs by MTT assay; assay type: cell-based; conditions: peripheral blood lymphocytes (PBL)
Method in brief: (§1)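 PBLs from healthy donor buffy coats isolated by density-gradient centrifugation, washed, held overnight at 1.0 × 10^6 cells/mL in RPMI-1640 with 10% FBS. Nonadherent cells reseeded at 5 × 10^5 cells/mL, either with 2.5 μg/mL PHA (proliferating) or without (resting). Graded compound concentrations for 72 h, viability by MTT. GI50 = concentration inhibiting growth 50%; mean ± SEM of three separate experiments.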

[4] = Cytotoxicity against human PBL assessed as reduction in cell viability in presence of mitogenic stimulus phytohaemagglutinin incubated for 72 hrs by MTT assay; assay type: cell-based; method in brief: as §1
HeLa [5] = assay: Induction of cell cycle arrest in human Hela cells assessed as cdc25c expression at 0.1 uM incubated for 48 hrs by Western blot analysis relative to control; assay type: functional
Method in brief: (§2)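 HeLa cells treated at 0.1 or 0.5 μM for 24 or 48 h, washed in ice-cold PBS, lysed on ice 30 min, cleared at 15 000g, 4 °C. 10 μg protein per lane on SDS-PAGE, transferred to PVDF, blocked overnight in 5% BSA at 4 °C. Primary antibodies 2 h at room temperature, peroxidase secondaries 1 h, ECL detection. Membranes reprobed for GAPDH; densitometry reported as protein/GAPDH ratio.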

HeLa [6] = assay: Induction of apoptosis in human HeLa cells assessed as cleaved PARP protein expression at 0.1 uM incubated for 48 hrs by Western blot analysis relative to control; assay type: functional; method in brief: as §2
HeLa [7] = assay: Induction of apoptosis in human HeLa cells assessed as XIAP protein expression at 0.5 uM incubated for 24 hrs by Western blot analysis relative to control; assay type: functional; method in brief: as §2
HeLa [8] = assay: Induction of cell cycle arrest in human Hela cells assessed as cyclin B expression at 0.5 uM incubated for 48 hrs by Western blot analysis relative to control; assay type: functional; method in brief: as §2
HeLa [9] = assay: Induction of cell cycle arrest in human Hela cells assessed as cdc25c expression at 0.5 uM incubated for 24 hrs by Western blot analysis relative to control; assay type: functional; method in brief: as §2
HeLa [10] = assay: Induction of apoptosis in human Hela cells assessed as increase in apoptotic cells at 0.5 uM incubated for 24 to 48 hrs by Annexin V-FITC/propidium iodide staining based flow cytometry; assay type: functional, cell-based; conditions: time hrs 24-48
Method in brief: (§3)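 HeLa cells exposed 24 or 48 h, harvested, double-stained with annexin-V-FITC and PI, then read by flow cytometry. Gates: live (annexin-V–/PI–), early apoptotic (annexin-V+/PI–), late apoptotic (annexin-V+/PI+), necrotic (annexin-V–/PI+). Mean ± SEM of three independent experiments.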

HeLa [11] = assay: Induction of apoptosis in human HeLa cells assessed as XIAP protein expression at 0.1 uM incubated for 48 hrs by Western blot analysis relative to control; assay type: functional; method in brief: as §2
HeLa [12] = assay: Induction of cell cycle arrest in human Hela cells assessed as cyclin B expression at 0.1 uM incubated for 48 hrs by Western blot analysis relative to control; assay type: functional; method in brief: as §2
HeLa [13] = assay: Induction of cell cycle arrest in human Hela cells assessed as accumulation at G2/M phase incubated for 24 hrs by PI staining based flow cytometric analysis; assay type: functional
HeLa [14] = assay: Induction of cell cycle arrest in human Hela cells assessed as cyclin B expression at 0.5 uM incubated for 24 hrs by Western blot analysis relative to control; assay type: functional; method in brief: as §2
HeLa [15] = assay: Induction of apoptosis in human HeLa cells assessed as MCL1 protein expression at 0.5 uM incubated for 48 hrs by Western blot analysis relative to control; assay type: functional; method in brief: as §2
HeLa [16] = assay: Induction of reactive oxygen species generation in human HeLa cells at 0.5 uM treated for 48 hrs by H2DCFDA staining based flow cytometry; assay type: functional, cell-based
Method in brief: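 After treatment, HeLa cells pelleted and resuspended in PBS containing 0.1 μM H2DCFDA, incubated 30 min at 37 °C, then washed back into PBS. DCF fluorescence measured by flow cytometry (excitation 488 nm, emission 530 nm). Mean ± SEM of three independent experiments.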

HeLa [17] = assay: Induction of cell cycle arrest in human Hela cells assessed as cyclin B expression at 0.1 uM incubated for 24 hrs by Western blot analysis relative to control; assay type: functional; method in brief: as §2
HeLa [18] = assay: Induction of apoptosis in human HeLa cells assessed as MCL1 protein expression at 0.1 uM incubated for 24 hrs by Western blot analysis relative to control; assay type: functional; method in brief: as §2
HeLa [19] = assay: Induction of apoptosis in human HeLa cells assessed as cleaved PARP protein expression at 0.1 uM incubated for 24 hrs by Western blot analysis relative to control; assay type: functional; method in brief: as §2
HeLa [20] = assay: Induction of apoptosis in human Hela cells assessed as increase in necrotic cells at 0.5 uM incubated for 24 to 48 hrs by Annexin V-FITC/propidium iodide staining based flow cytometry; assay type: functional, cell-based; conditions: time hrs 24-48; method in brief: as §3
HeLa [21] = assay: Induction of apoptosis in human HeLa cells assessed as cleaved PARP protein expression at 0.5 uM incubated for 24 hrs by Western blot analysis relative to control; assay type: functional; method in brief: as §2
HeLa [22] = assay: Induction of cell cycle arrest in human Hela cells assessed as phosphorylated cdc2 expression at 0.1 uM incubated for 24 hrs by Western blot analysis relative to control; assay type: functional; method in brief: as §2
HeLa [23] = assay: Induction of apoptosis in human HeLa cells assessed as cleaved PARP protein expression at 0.5 uM incubated for 48 hrs by Western blot analysis relative to control; assay type: functional; method in brief: as §2
HeLa [24] = assay: Induction of cell cycle arrest in human Hela cells assessed as phosphorylated cdc2 expression at 0.1 uM incubated for 48 hrs by Western blot analysis relative to control; assay type: functional; method in brief: as §2
HeLa [25] = assay: Induction of apoptosis in human HeLa cells assessed as MCL1 protein expression at 0.5 uM incubated for 24 hrs by Western blot analysis relative to control; assay type: functional; method in brief: as §2
HeLa [26] = assay: Induction of cell cycle arrest in human Hela cells assessed as phosphorylated cdc2 expression at 0.5 uM incubated for 24 hrs by Western blot analysis relative to control; assay type: functional; method in brief: as §2
HeLa [27] = assay: Induction of cell cycle arrest in human Hela cells assessed as cdc25c expression at 0.1 uM incubated for 24 hrs by Western blot analysis relative to control; assay type: functional; method in brief: as §2
HeLa [28] = assay: Induction of apoptosis in human HeLa cells assessed as MCL1 protein expression at 0.1 uM incubated for 48 hrs by Western blot analysis relative to control; assay type: functional; method in brief: as §2
HeLa [29] = assay: Induction of cell cycle arrest in human Hela cells assessed as accumulation at G2/M phase at 0.125 uM incubated for 24 hrs by PI staining based flow cytometric analysis; assay type: functional
Method in brief: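 5 × 10^5 HeLa cells treated 24 h over a range of concentrations, fixed in ice-cold 70% ethanol, treated with lysis buffer containing RNase A and 0.1% Triton X-100, PI-stained. DNA content read by flow cytometry; phase distribution is mean ± SEM of three experiments.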

HeLa [30] = assay: Induction of cell cycle arrest in human Hela cells assessed as phosphorylated cdc2 expression at 0.5 uM incubated for 48 hrs by Western blot analysis relative to control; assay type: functional; method in brief: as §2
HeLa [31] = assay: Induction of apoptosis in human HeLa cells assessed as XIAP protein expression at 0.1 uM incubated for 24 hrs by Western blot analysis relative to control; assay type: functional; method in brief: as §2
HeLa [32] = assay: Induction of cell cycle arrest in human Hela cells assessed as accumulation at G2/M phase at 0.25 uM incubated for 24 hrs by PI staining based flow cytometric analysis; assay type: functional
Method in brief: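 HeLa cells (5 × 10^5) exposed to compound at several concentrations for 24 h, then collected, fixed in ice-cold 70% ethanol, treated with lysis buffer containing RNase A and 0.1% Triton X-100, stained with propidium iodide. DNA content measured by flow cytometry; percentage of cells in each cycle phase derived from DNA histograms. Mean ± SEM of three experiments.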

**Q.** Which results are given for `CCOC(=O)c1cc2c(n1Cc1cccc(OC)c1)-c1oncc1CCC2`?
**A.** Activity (HeLa [1]): Active; Activity (HeLa [2]): Active; GI50 at 72 h [3]: > 100 µM; GI50 at 72 h [4]: > 100 µM

**Q.** Which results are given for `CCOC(=O)c1cc2c(n1Cc1cc(OC)cc(OC)c1)-c1oncc1CCC2`?
**A.** fold change (FC) (HeLa [5]): 0.23; fold change (FC) (HeLa [6]): 13.8; fold change (FC) (HeLa [7]): 0.54; fold change (FC) (HeLa [8]): 2.05; fold change (FC) (HeLa [9]): 0.05; Activity (HeLa [10]): Active; fold change (FC) (HeLa [11]): 0.12; fold change (FC) (HeLa [12]): 2.39; Activity (HeLa [13]): Dose-dependent effect; fold change (FC) (HeLa [14]): 64.07; fold change (FC) (HeLa [15]): 0.38; Activity (HeLa [16]): Active; fold change (FC) (HeLa [17]): 18.74; fold change (FC) (HeLa [18]): 0.37; fold change (FC) (HeLa [19]): 17.65; Activity (HeLa [20]): Active; fold change (FC) (HeLa [21]): 42.13; fold change (FC) (HeLa [22]): 0.51; GI50 at 72 h [3]: > 100 µM; GI50 at 72 h [4]: > 100 µM; fold change (FC) (HeLa [23]): 42.83; fold change (FC) (HeLa [24]): 0.17; fold change (FC) (HeLa [25]): 0.11; fold change (FC) (HeLa [26]): 0.31; fold change (FC) (HeLa [27]): 0.23; fold change (FC) (HeLa [28]): 0.37; Activity (HeLa [29]): Active; fold change (FC) (HeLa [30]): 0.31; fold change (FC) (HeLa [31]): 0.91

**Q.** What does the source list for `CCOC(=O)c1c(Cl)c2c(n1Cc1cc(OC)cc(OC)c1)-c1oncc1CCC2`?
**A.** GI50 at 72 h [3]: > 100 µM; GI50 at 72 h [4]: > 100 µM; Activity (HeLa [32]): Active
